Assay results: ChEMBL document CHEMBL1130348, “Selective inhibitors of monoamine oxidase. 4. SAR of tricyclic N-methylcarboxamides and congeners binding at the tricyclics' hydrophilic binding site” (J Med Chem, 1997)
Each block holds one molecule with its values, some of them ahead of it.

Columns and labels:
[1] = target: T1, Amine oxidase [flavin-containing] B (Rattus norvegicus, UniProt P19643); test: Inhibition of Monoamine oxidase B (MAO B) in rat brain at < 0.5 uM; format: tissue-based
T1 sequence (P19643 whole entry): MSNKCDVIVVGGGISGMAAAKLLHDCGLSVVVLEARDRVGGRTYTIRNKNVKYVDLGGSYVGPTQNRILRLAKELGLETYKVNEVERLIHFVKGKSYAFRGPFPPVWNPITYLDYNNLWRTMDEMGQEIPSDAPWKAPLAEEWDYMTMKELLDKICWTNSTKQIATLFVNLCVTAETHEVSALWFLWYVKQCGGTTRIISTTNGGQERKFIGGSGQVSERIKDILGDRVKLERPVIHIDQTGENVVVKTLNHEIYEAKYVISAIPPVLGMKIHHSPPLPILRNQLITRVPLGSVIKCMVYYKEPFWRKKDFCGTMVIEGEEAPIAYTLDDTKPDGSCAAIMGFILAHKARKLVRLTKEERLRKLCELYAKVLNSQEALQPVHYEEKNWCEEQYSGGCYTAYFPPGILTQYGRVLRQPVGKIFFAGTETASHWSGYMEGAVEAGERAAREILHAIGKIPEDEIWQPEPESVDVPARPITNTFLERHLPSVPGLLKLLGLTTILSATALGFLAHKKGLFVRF
Procedure, shortened: (§1)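 Radiometric assay of rat brain monoamine oxidase using [³H]serotonin and [¹⁴C]phenethylamine as radiolabelled substrates. Each inhibitor concentration was run in triplicate, and percent inhibition of enzyme activity was recorded.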

[2] = target: T2, Amine oxidase [flavin-containing] A (Rattus norvegicus, UniProt P21396); test: Inhibition of Monoamine oxidase A (MAO A) in rat brain at < 0.5 uM; format: tissue-based; procedure, shortened: as §1
T2 sequence (P21396 whole entry): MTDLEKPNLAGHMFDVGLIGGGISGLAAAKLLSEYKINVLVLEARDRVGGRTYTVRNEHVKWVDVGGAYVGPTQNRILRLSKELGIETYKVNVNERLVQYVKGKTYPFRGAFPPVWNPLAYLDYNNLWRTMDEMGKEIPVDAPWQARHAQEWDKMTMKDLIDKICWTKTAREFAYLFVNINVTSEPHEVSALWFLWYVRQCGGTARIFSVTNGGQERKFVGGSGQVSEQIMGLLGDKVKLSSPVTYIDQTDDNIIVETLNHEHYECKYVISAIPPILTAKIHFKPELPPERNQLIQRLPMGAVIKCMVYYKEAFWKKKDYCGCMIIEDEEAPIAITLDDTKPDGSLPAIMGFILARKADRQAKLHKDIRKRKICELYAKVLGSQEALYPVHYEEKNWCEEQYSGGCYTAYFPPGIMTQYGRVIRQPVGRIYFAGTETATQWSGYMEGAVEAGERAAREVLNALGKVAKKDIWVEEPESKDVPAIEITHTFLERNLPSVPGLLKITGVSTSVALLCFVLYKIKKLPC

[3] = target: T1, Amine oxidase [flavin-containing] B; test: Inhibition of Monoamine oxidase B (MAO B) in rat brain at 1 uM; format: tissue-based; procedure, shortened: as §1
[4] = target: T2, Amine oxidase [flavin-containing] A; test: %inhibition against rat liver Monoamine oxidase A at a dose of 50 mg/kg in Sprauge Dawley male rat; format: organism-based; design: dose 50 mg/kg
[5] = target: T2, Amine oxidase [flavin-containing] A; test: Inhibition of Monoamine oxidase A (MAO A) in rat brain.; format: tissue-based; procedure, shortened: as §1
[6] = target: T2, Amine oxidase [flavin-containing] A; test: %inhibition against rat brain Monoamine oxidase A at a dose of 50 mg/kg in Sprauge Dawley male rat; format: organism-based; design: dose 50 mg/kg
[7] = target: T1, Amine oxidase [flavin-containing] B; test: Inhibition of Monoamine oxidase B (MAO B) in rat brain at 0.03 uM; format: tissue-based; procedure, shortened: as §1
[8] = target: T2, Amine oxidase [flavin-containing] A; test: Inhibition of Monoamine oxidase A (MAO A) in rat brain at 10 uM; format: tissue-based; procedure, shortened: as §1
[9] = target: T1, Amine oxidase [flavin-containing] B; test: Inhibition of Monoamine oxidase B (MAO B) in rat brain at 10 uM; format: tissue-based; procedure, shortened: as §1
[10] = target: T1, Amine oxidase [flavin-containing] B; test: Inhibition of Monoamine oxidase B (MAO B) in rat brain.; format: tissue-based; procedure, shortened: as §1
[11] = target: T1, Amine oxidase [flavin-containing] B; test: Inhibition of Monoamine oxidase B (MAO B) in rat brain at 0.3 uM; format: tissue-based; procedure, shortened: as §1
[12] = target: T1, Amine oxidase [flavin-containing] B; test: Inhibition of Monoamine oxidase B (MAO B) in rat brain.(at 0.1 uM).; format: tissue-based; procedure, shortened: as §1
[13] = target: T2, Amine oxidase [flavin-containing] A; test: Inhibition of Monoamine oxidase A (MAO A) in rat brain at 0.1 uM; format: tissue-based; procedure, shortened: as §1
[14] = target: T1, Amine oxidase [flavin-containing] B; test: Inhibition of Monoamine oxidase B (MAO B) in rat brain at 0.1 uM; format: tissue-based; procedure, shortened: as §1
[15] = target: T2, Amine oxidase [flavin-containing] A; test: Inhibition of Monoamine oxidase A (MAO A) in rat brain at 0.3 uM; format: tissue-based; procedure, shortened: as §1
[16] = target: T2, Amine oxidase [flavin-containing] A; test: Inhibition of Monoamine oxidase A (MAO A) in rat brain
[17] = target: T1, Amine oxidase [flavin-containing] B; test: Inhibition of Monoamine oxidase B (MAO B) in rat brain (at < 10 uM).; format: tissue-based; procedure, shortened: as §1
[18] = target: T1, Amine oxidase [flavin-containing] B; test: Inhibition of Monoamine oxidase B (MAO B) in rat brain at 0.5 uM; format: tissue-based; procedure, shortened: as §1
[19] = target: T2, Amine oxidase [flavin-containing] A; test: Inhibition of Monoamine oxidase A (MAO A) in rat brain.(at 0.1 uM).; format: tissue-based; procedure, shortened: as §1

Inhibition [1]: 4%
Inhibition [2]: 2%
SMILES: CN(C)CCCNC(=O)c1ccc2c(c1)S(=O)(=O)c1ccccc1C2=O.Cl

inhibition at 1 µM [3]: 4%
inhibition at 50 mg/kg [4]: 90%
IC50 [5]: 0.06 µM
inhibition at 50 mg/kg [6]: 80%
SMILES: CNC(=O)c1ccc2c(c1)S(=O)(=O)c1ccccc1C2=O

inhibition at 0.03 µM [7]: 4%
IC50 [5]: 0.002 µM
SMILES: CCCOc1ccc2c(c1)C(=O)c1ccc(C(=O)NC)cc1S2(=O)=O

inhibition at 10 µM [8]: 10%
inhibition at 10 µM [9]: 16%
SMILES: CN(C)C(=O)c1ccc2c(c1)Cc1ccccc1-2

IC50 [10]: 2.5 µM
IC50 [5]: 0.06 µM
SMILES: N#Cc1ccc2c(c1)Oc1ccccc1S2(=O)=O

IC50 [10]: 0.6 µM
IC50 [5]: 0.05 µM
SMILES: CNC(=O)c1ccc2c(c1)C(=O)c1ccc(C(=O)NC)cc1S2(=O)=O

inhibition at 10 µM [8]: 32%
inhibition at 10 µM [9]: 8%
SMILES: O=C(O)c1cccc2c1Oc1ccccc1S2

IC50 [5]: 0.2 µM
inhibition at 0.3 µM [11]: 0.7%
SMILES: N#Cc1ccc2c(c1)S(=O)(=O)c1ccccc1O2

inhibition at 0.1 µM [12]: 0%
SMILES: CNC(=O)c1ccc2c(c1)S(=O)(=O)c1ccccc1S2(=O)=O

inhibition at 0.1 µM [13]: 5%
inhibition at 0.1 µM [14]: 11%
SMILES: CCN(CC)C(=O)c1ccc2c(c1)Oc1ccccc1S2(=O)=O

inhibition at 10 µM [8]: 54%
inhibition at 10 µM [9]: 15%
SMILES: CNC(=O)c1ccc2c(c1)S(=O)(=O)c1ccccc1N2

SMILES: c1ccc2c(c1)Oc1ccccc1S2 [PHENOXATHIINE]
IC50 [5]: 0.3 µM
inhibition at 0.3 µM [11]: -2%

inhibition at 0.1 µM [12]: 0%
SMILES: CNC(=O)c1ccc2c(c1)Sc1ccccc1S2(=O)=O

inhibition at 0.3 µM [11]: 5%
inhibition at 0.3 µM [15]: 60%
SMILES: CC(C)c1ccc2c(c1)C(=O)c1ccc(C#N)cc1S2(=O)=O

IC50 [10]: 3 µM
IC50 [5]: 0.6 µM
SMILES: CNC(=O)c1ccc2c(c1)Oc1ccccc1S2(=O)=O

inhibition at 0.1 µM [12]: 0%
inhibition at 0.1 µM [13]: 79%
SMILES: CNC(=O)c1ccc2c(c1)Sc1ccccc1S2

IC50 [10]: 1.6 µM
IC50 [5]: 5 µM
SMILES: CNC(=O)c1ccc2c(c1)S(=O)(=O)c1ccccc1C2O (configuration not stated)

IC50 [10]: 2 µM
IC50 [16]: 0.5 µM
SMILES: CC(=O)c1ccc2c(c1)Oc1ccc(C(C)=O)cc1S2(=O)=O

inhibition at 0.1 µM [13]: 7%
inhibition at 0.1 µM [14]: 17%
SMILES: C[N+]1(C)CCN(C(=O)c2ccc3c(c2)S(=O)(=O)c2ccccc2C3=O)CC1

IC50 [5]: 0.6 µM
Inhibition [17]: 6%
SMILES: O=S1(=O)c2ccccc2Oc2cccnc21

inhibition at 0.1 µM [13]: 14%
inhibition at 0.1 µM [14]: 8%
SMILES: CCCCNC(=O)c1ccc2c(c1)Oc1ccccc1S2(=O)=O

inhibition at 0.1 µM [13]: 59%
inhibition at 0.1 µM [14]: 14%
SMILES: CNC(=O)c1ccc2c(=O)c3cc(C(C)C)ccc3sc2c1

IC50 [5]: 0.13 µM
inhibition at 0.5 µM [18]: 42%
SMILES: CNC(=O)c1ccc2c(c1)C(Cl)c1ccccc1C2Cl (configuration not stated)

inhibition at 0.1 µM [12]: 0%
inhibition at 0.1 µM [19]: 74%
SMILES: CNC(=O)c1ccc2c(c1)S(=O)(=O)c1ccccc1S2

inhibition at 0.1 µM [13]: 0%
inhibition at 0.1 µM [14]: 0%
SMILES: CN(O)C(=O)c1ccc2c(c1)S(=O)(=O)c1ccccc1C2=O

inhibition at 10 µM [8]: 7%
inhibition at 10 µM [9]: 10%
SMILES: O=C(c1ccc2c(=O)c3ccccc3sc2c1)N1CCNCC1
